# Measurements reported in article PMC7153518 (ACS chemical neuroscience, 2020).
# Entries after “also recorded” stand apart in the source; their conditions may differ. Read-outs that look alike come from different tables or passages of the source.
# How the values were obtained:
# human TRPM8 (hTRPM8) = human TRPM8 (hTRPM8) (Homo sapiens, UniProt Q7Z2W7); assay type: cell-based
# human TRPA1 = human TRPA1 (Homo sapiens, UniProt O75762); experiment: FLIPR Ca2+ flux assay; assay type: cell-based; conditions: for hTRPA1% activation: normalized to Emax of AITC (300 μM); for hTRPA1% inhibition: vs EC80 of AITC (10 μM)
# Chain of human TRPA1 (O75762 whole entry): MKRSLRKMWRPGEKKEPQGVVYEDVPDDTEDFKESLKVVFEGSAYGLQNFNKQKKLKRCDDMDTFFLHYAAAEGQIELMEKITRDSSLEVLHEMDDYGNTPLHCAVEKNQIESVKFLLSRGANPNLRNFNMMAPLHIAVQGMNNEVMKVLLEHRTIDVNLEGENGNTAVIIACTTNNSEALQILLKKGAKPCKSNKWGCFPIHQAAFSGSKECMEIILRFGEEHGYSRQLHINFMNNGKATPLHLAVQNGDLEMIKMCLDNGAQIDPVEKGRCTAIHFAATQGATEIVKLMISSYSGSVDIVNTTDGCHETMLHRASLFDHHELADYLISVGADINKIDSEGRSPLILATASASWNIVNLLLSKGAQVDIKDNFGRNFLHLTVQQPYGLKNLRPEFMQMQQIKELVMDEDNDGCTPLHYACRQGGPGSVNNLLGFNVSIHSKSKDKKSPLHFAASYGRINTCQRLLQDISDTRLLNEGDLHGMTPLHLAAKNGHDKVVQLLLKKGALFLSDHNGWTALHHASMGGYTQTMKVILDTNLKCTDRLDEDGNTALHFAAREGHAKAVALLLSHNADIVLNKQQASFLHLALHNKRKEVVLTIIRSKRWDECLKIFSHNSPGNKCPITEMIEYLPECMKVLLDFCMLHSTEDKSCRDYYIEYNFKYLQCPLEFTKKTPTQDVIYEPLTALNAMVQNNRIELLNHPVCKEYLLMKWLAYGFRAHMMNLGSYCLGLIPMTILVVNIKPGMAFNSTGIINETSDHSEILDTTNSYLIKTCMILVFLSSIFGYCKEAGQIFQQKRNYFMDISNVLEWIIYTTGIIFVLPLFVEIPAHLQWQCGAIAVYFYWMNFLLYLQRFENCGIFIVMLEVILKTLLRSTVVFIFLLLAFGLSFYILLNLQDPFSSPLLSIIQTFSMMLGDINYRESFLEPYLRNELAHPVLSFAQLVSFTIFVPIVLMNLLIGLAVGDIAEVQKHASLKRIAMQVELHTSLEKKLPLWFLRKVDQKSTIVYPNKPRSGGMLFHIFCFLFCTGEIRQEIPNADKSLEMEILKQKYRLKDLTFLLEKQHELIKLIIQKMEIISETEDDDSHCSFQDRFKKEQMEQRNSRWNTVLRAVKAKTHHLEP
# human TRPV1 = human TRPV1 (Homo sapiens, UniProt Q8NER1); experiment: FLIPR Ca2+ flux assay; assay type: cell-based; conditions: for hTRPV1% activation: normalized to Emax of capsaicin (3 μM); for hTRPV1% inhibition: vs EC80 of capsaicin (0.1 μM)
# Chain of human TRPV1 (Q8NER1 whole entry): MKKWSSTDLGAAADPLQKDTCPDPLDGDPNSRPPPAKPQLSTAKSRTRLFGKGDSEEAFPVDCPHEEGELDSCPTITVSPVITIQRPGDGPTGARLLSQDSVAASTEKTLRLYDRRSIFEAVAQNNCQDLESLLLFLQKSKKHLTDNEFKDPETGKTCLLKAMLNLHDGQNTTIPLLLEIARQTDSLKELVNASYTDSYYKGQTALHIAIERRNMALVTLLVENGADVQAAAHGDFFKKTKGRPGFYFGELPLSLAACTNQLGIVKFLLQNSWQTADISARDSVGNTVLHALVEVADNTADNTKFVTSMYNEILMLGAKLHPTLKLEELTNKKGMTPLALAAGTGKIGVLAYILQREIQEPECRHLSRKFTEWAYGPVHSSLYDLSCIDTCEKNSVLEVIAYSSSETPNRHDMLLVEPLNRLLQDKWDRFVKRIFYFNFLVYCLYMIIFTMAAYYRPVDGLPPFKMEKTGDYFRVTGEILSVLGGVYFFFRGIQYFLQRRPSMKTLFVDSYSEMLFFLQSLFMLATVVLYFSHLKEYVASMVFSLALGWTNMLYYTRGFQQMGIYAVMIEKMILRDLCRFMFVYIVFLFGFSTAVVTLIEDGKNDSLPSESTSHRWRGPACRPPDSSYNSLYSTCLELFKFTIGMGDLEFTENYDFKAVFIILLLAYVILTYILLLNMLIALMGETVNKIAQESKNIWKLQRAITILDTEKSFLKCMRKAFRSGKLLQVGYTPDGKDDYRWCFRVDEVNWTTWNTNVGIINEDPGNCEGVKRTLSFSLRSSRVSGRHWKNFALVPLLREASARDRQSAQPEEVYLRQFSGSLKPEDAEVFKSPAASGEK
# [1] = tested on: Oxaliplatin (OXP)-induced cold allodynia in C57 mice; experiment: Oxaliplatin-induced cold allodynia, acetone test; assay type: in vivo
# Summary of the method: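 Male C57 mice received oxaliplatin (6 mg/kg) on days 1, 3 and 5, with saline and 5% mannitol given i.p., and were tested on day 7. Test compound (DMSO stock diluted in saline, 0.1–1 μg) was injected once into the right hind paw plantar surface. After about 30 min habituation on mesh, acetone-drop cold responses were followed over time. Mean ± SEM, n = 6; one-way ANOVA, Dunnett's.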
# [2] = Metabolic stability in mouse liver microsomes; assay type: in vitro ADME; conditions: male, CD-1, mouse
# [3] = tested on: icilin-induced WDS in mice; experiment: Wet dog shakes; assay type: in vivo
# TRPM8 [4] = conditions: read-out: IC50 (whole-cell patch clamp); cited from earlier work
# human TRPM8 = human TRPM8 (Homo sapiens, UniProt Q7Z2W7); conditions: cited from earlier work
# Chain of human TRPM8 (Q7Z2W7 whole entry): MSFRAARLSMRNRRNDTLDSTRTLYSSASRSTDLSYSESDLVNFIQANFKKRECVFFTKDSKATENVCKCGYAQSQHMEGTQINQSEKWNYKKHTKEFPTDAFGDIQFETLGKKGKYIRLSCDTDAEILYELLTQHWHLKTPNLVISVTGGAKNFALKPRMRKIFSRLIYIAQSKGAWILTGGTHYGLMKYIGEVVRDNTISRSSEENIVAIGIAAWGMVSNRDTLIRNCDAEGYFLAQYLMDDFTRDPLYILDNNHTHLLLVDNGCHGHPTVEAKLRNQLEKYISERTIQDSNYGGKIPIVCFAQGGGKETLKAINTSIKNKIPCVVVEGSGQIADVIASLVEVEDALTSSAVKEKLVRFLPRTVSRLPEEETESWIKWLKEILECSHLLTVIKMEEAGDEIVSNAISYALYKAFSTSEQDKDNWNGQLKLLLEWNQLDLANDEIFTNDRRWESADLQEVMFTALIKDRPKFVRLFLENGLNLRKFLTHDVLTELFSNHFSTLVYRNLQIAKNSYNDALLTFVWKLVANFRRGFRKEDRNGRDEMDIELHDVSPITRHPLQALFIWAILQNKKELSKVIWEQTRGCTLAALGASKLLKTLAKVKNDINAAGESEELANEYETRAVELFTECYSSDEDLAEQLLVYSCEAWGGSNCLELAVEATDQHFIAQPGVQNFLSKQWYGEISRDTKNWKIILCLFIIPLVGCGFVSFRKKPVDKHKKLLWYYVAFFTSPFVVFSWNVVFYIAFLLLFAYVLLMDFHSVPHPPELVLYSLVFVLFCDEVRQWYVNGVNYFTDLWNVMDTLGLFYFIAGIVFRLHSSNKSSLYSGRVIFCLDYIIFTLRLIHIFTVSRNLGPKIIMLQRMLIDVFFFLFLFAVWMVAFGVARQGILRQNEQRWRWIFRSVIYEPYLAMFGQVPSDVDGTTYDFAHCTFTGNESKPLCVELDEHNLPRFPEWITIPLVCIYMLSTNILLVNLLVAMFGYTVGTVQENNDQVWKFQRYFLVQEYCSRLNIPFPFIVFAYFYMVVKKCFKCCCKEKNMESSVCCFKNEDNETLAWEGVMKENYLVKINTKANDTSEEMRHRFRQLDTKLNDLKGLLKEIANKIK
# TRPM8 [5] = conditions: read-out: EC50 previously reported; CHO cells / mouse TRPM8; cited from earlier work
# TRPA1 = conditions: read-out: TRPA1 IC50; vs the effect of 80 μM AITC; cited from earlier work
# [6] = after single administration of 0.1 and 1 μg
# Chain of human TRPM8 (hTRPM8) (Q7Z2W7 whole entry): as above
smiles,measurement,setting,value
"O=C(N[C@H]1CC[C@@H]2CCCC[C@@H]2C1)c1ccc(-c2ccccc2)cc1 (racemic) [Compound 12, N-((2SR,9RS,10SR)-Decahydronaphthalen-2-yl)-[1,1′-biphenyl]-4-carboxamide]",higher potency than the diastereomeric mixture (10),human TRPM8 (hTRPM8); ratio of IC50 values,4 fold
same,hTRPA1% activation,human TRPA1; concn tested 3 nM,−2.3 ± 1.0%
same,hTRPA1% inhibition,human TRPA1; concn tested 3 nM,−0.3 ± 3%
same,hTRPA1% activation,human TRPA1; concn tested 30 nM,−2.1 ± 0.5%
same,hTRPA1% inhibition,human TRPA1; concn tested 30 nM,5 ± 9%
same,hTRPV1% activation,human TRPV1; concn tested 3 nM,2 ± 1%
same,hTRPV1% inhibition,human TRPV1; concn tested 3 nM,−12 ± 3%
same,hTRPV1% activation,human TRPV1; concn tested 30 nM,3 ± 1%
same,hTRPV1% inhibition,human TRPV1; concn tested 30 nM,1.0 ± 2%
"CC1CCC(C(C)C)C(NC(=O)c2ccc(-c3ccccc3)cc2)C1 (centres unmarked) [Compound 2, N-(2-Isopropyl-5-methylcyclohexyl)-[1,1′-biphenyl]-4-carboxamide]",increase of hTRPM8 activity relative to 1,human TRPM8 (hTRPM8); ratio of IC50 values,30 fold
"O=C(NC1CCCCCC1)c1ccc(-c2ccccc2)cc1 [Compound 5, N-Cycloheptyl-[1,1′-biphenyl]-4-Carboxamide]",improvement of hTRPM8 potency relative to 2,human TRPM8 (hTRPM8); ratio of IC50 values,8–9 fold
same,hTRPA1% activation,human TRPA1; concn tested 100 nM,0.1 ± 0.7%
same,hTRPA1% activation,human TRPA1; concn tested 1 μM,0.8 ± 0.5%
same,hTRPV1% activation,human TRPV1; concn tested 100 nM,0.0 ± 1.0%
same,hTRPV1% activation,human TRPV1; concn tested 1 μM,0.6 ± 1.5%
"O=C(NC1CCCCCCC1)c1ccc(-c2ccccc2)cc1 [Compound 7, N-Cyclooctyl-[1,1′-biphenyl]-4-carboxamide]",improvement of hTRPM8 potency relative to 2,human TRPM8 (hTRPM8); ratio of IC50 values,8–9 fold
same,hTRPA1% activation,human TRPA1; concn tested 100 nM,−1.0 ± 0.1%
same,hTRPA1% activation,human TRPA1; concn tested 1 μM,−1.5 ± 0.9%
same,hTRPV1% activation,human TRPV1; concn tested 100 nM,−1.9 ± 0.7%
same,hTRPV1% activation,human TRPV1; concn tested 1 μM,−3.2 ± 0.6%
"O=C(NC1CCCc2ccccc21)c1ccc(-c2ccccc2)cc1 (centres unmarked) [Compound 9, N-(1,2,3,4-Tetrahydronaphthalen-1-yl)-[1,1′-biphenyl]-4-carbox-amide]",loss of potency vs 8,human TRPM8 (hTRPM8); ratio of IC50 values,3 fold
"O=C(NC1CCC2CCCCC2C1)c1ccc(-c2ccccc2)cc1 (centres unmarked) [Compound 10, N-(Decahydronaphthalen-2-yl)-[1,1′-biphenyl]-4-carboxamide]",enhancement of TRPM8 potency relative to 8,human TRPM8 (hTRPM8); ratio of IC50 values,3500 fold
same,higher potency than cycloheptyl 5 and cyclooctyl 7,human TRPM8 (hTRPM8); ratio of IC50 values,10 fold
same,hTRPA1% activation,human TRPA1; concn tested 10 nM,0.2 ± 0.4%
same,hTRPA1% activation,human TRPA1; concn tested 100 nM,−1.1 ± 0.2%
same,inhibition at 0.1 µM,"human TRPV1; HEK293, read-out: hTRPV1% inhibition",2 ± 3%
same,hTRPV1% activation,human TRPV1; concn tested 10 nM,2.4 ± 0.8%
same,hTRPV1% activation,human TRPV1; concn tested 100 nM,2.3 ± 0.9%
"O=C(NC1CCc2ccccc2C1)c1ccc(-c2ccccc2)cc1 (centres unmarked) [Compound 11, N-(1,2,3,4-Tetrahydronaphthalen-2-yl)-[1,1′-biphenyl]-4-carbox-amide]",decrease of hTRPM8 potency (vs 10),human TRPM8 (hTRPM8); ratio of IC50 values,9 fold
same,hTRPA1% activation,human TRPA1; concn tested 100 nM,−0.1 ± 0.5%
same,hTRPA1% inhibition,human TRPA1; concn tested 100 nM,3 ± 6%
same,hTRPA1% activation,human TRPA1; concn tested 1 μM,−0.8 ± 0.6%
same,hTRPA1% inhibition,human TRPA1; concn tested 1 μM,4 ± 1%
same,hTRPV1% activation,human TRPV1; concn tested 100 nM,−1.8 ± 0.9%
same,hTRPV1% inhibition,human TRPV1; concn tested 100 nM,−3.1 ± 0.6%
same,hTRPV1% activation,human TRPV1; concn tested 1 μM,−0.7 ± 1.5%
same,hTRPV1% inhibition,human TRPV1; concn tested 1 μM,13 ± 3%
"O=C(NC1CCC2(CCCCC2)CC1)c1ccc(-c2ccccc2)cc1 [Compound 13, N-(Spiro[5.5]undecan-3-yl)-[1,1′-biphenyl]-4-carboxamide]",hTRPA1% activation,human TRPA1; concn tested 100 nM,0.2 ± 0.5%
same,hTRPA1% activation,human TRPA1; concn tested 1 μM,−0.2 ± 1.1%
same,hTRPV1% activation,human TRPV1; concn tested 100 nM,−1.0 ± 0.4%
same,hTRPV1% activation,human TRPV1; concn tested 1 μM,0.7 ± 0.2%
"O=C(NC1CCC2(CCCC2)CC1)c1ccc(-c2ccccc2)cc1 [Compound 14, N-(Spiro[4.5]decan-8-yl)-[1,1′-biphenyl]-4-carboxamide]",effect on OXP effects at 60 min,[1]; 60 min after administration,significantly suppresses OXP effects
same,time at which attenuated cold allodynia is evident,[1]; [6],15 min
same,time of maximum inhibition of cold allodynia,[1]; [6],30 min
same,microsomal CLint at 1 μM,[2]; liver microsomes,45.5 µL/min/mg
same,effect on menthol-evoked TRPM8-mediated Ca2+ entry,human TRPM8 (hTRPM8); 3 nM compound vs maximal (100 μM) menthol,significantly (P < 0.01) reduce
same,effect on icilin-induced Ca2+ influx at higher concentrations,human TRPM8 (hTRPM8); icilin 500 nM,nearly abolishes
same,hTRPA1% activation,human TRPA1; concn tested 3 nM,−0.8 ± 0.4%
same,hTRPA1% activation,human TRPA1; concn tested 30 nM,0.1 ± 1.2%
same,inhibition of WDS at the highest dose,"[3]; 50 mg/kg s.c., compared with gabapentin 25 mg/kg s.c.",efficacy comparable to that observed with a standard analgesic dose of gabapentin
same,effect on icilin-triggered wet dog shakes,"[3]; 1, 30 and 50 mg/kg s.c. 30 min before icilin 10 mg/kg i.p., WDS counted over 30 min, n = 6","dose-dependently blocks; also recorded: marked, dose-dependent antinociceptive behavior"
same,hTRPV1% activation,human TRPV1; concn tested 3 nM,1 ± 1%
same,hTRPV1% activation,human TRPV1; concn tested 30 nM,1 ± 2%
"O=C(NC12CC3CC(CC(C3)C1)C2)c1ccc(-c2ccccc2)cc1 [Compound 15, N-(Adamantan-1-yl)-[1,1′-biphenyl]-4-carboxamide]",hTRPA1% activation,human TRPA1; concn tested 30 nM,−2.6 ± 0.5%
same,hTRPA1% activation,human TRPA1; concn tested 300 nM,−1.5 ± 0.4%
same,hTRPV1% activation,human TRPV1; concn tested 30 nM,1.0 ± 0.2%
same,hTRPV1% activation,human TRPV1; concn tested 300 nM,1 ± 2%
COc1cc(CN(CCN)C(=O)OC(C)c2ccccc2)ccc1OCc1ccccc1 (centres unmarked) [PBMC],IC50,TRPM8 [4],0.4 to 0.6 nM
C[C@H](c1ccc(F)cc1)N(Cc1cccc(C(=O)O)c1)C(=O)c1cnc2ccccc2c1 [PF-05105679],IC50,"human TRPM8; read-out: human TRPM8 IC50, WS-12-mediated activation",181 ± 7.21 nM
same,IC50,"human TRPM8; read-out: human TRPM8 IC50, voltage-mediated activation",103 ± 29.4 nM
O=C(O)c1ccc(S(=O)(=O)N(Cc2ccc(OC(F)(F)F)cc2)c2ncc(C(F)(F)F)cc2Cl)cc1 [RQ-00203078],IC50,human TRPM8; read-out: reported potency at hTRPM8,< 10 nM
"O=C1NC(c2cccc([N+](=O)[O-])c2)=CCN1c1ccccc1O [icilin, 3-(2-hydroxyphenyl)-6-(3-nitrophenyl)-3,4-dihydropyrimidin-2(1H)-one]",EC50,TRPM8 [5],120 to 200 nM
"Cl.Cl.Cl.Cl.Cl.Cl.N.N.N.N.N.N.N.N.N.N.N.N.N.N.[O-2].[O-2].[Ru+3].[Ru+3].[Ru+4] [ruthenium red, reference compound]",IC50,TRPA1,29 ± 6 nM
same,IC50,"human TRPA1; read-out: TRPA1 IC50, vs AITC (10 μM)-activated [Ca2+]i release",162 ± 33 nM
"C[C@]12CC[C@H]3[C@@H](CCC4=CC(=O)CC[C@@]43C)[C@@H]1CC[C@@H]2O [testosterone, reference compound]",microsomal CLint,[2]; microsomes,372 µL/min/mg
